# The campaign covered roughly 310,000 compounds. About 1,500 (0.48%) were called active.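 How the source made its calls: active means B-score above 5 SD of library B-scores, and initial fluorescence ratio not above library mean plus 5 SD; inactive means the rest.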 This excerpt belongs to a sample that is enriched for actives.
# Target: Short transient receptor potential channel 4 (Mus musculus) (UniProt Q9QUQ5)
# Assay: TRPC4 cation channel opening, calcium rise – Fluo4 calcium, HEK293 TRPC4beta/mu-opioid cells, primary screen (AID 2237);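 on B-score: positive B-score marks a calcium rise read as TRPC4 activation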
# Conditions: Fluo4 calcium fluorescence, at 10 µM; hits give high values
# Method in brief: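 system = HEK293 cells stably co-expressing mouse TRPC4beta and mu-opioid receptor | schedule = Fluo4 dye loading 45 min at room temperature, 110 s recording | measure = B-scored integrated calcium fluorescence ratio | signal = Fluo4 calcium-sensitive dye fluorescence, kinetic, 1 Hz baseline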
# Sequence of Short transient receptor potential channel 4 (Mus musculus) (Q9QUQ5 whole entry, looked up): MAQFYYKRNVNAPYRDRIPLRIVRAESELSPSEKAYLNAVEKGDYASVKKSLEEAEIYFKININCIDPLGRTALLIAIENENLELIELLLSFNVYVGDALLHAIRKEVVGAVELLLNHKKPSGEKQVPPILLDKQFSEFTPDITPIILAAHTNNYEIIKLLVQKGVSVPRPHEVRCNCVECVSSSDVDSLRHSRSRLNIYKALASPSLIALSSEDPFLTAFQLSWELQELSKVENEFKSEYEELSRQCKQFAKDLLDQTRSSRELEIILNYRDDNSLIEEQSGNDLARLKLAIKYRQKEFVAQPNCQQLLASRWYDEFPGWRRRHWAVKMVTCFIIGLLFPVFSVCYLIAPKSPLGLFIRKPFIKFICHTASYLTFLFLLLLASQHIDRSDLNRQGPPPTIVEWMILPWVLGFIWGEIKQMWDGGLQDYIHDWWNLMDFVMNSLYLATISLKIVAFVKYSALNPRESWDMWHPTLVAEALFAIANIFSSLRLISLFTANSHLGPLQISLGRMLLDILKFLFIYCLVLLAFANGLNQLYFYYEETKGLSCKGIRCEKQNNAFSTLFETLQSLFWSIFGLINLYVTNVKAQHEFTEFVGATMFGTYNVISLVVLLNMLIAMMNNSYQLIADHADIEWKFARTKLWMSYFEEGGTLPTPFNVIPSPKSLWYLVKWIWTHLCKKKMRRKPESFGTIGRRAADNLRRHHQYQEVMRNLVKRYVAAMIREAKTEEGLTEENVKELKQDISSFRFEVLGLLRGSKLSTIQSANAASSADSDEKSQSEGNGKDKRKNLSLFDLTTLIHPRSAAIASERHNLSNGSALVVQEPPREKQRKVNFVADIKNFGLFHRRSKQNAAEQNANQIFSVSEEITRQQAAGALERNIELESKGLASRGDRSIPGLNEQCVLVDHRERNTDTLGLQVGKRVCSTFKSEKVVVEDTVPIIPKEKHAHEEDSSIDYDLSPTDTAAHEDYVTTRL
row,Structure (SMILES),B-score
1,CCCCC(=O)N/N=C/c1c(O)n(-c2ccccc2)c(=O)[nH]c1=O,inactive
2,COc1ccc2c(c1O)-c1cccc3c1[C@@H](C2)N(C)CC3,inactive
3,CCCCCCCCCCCCn1ccc(=N)cc1,inactive
4,c1ccc2sc(C3CCCNC3)nc2c1 (stereo not given),159 (active)
5,Cn1c(C(=O)N2CCC(C(=O)N3CCC4(CC3)OCCO4)CC2)cc2sccc21,inactive
6,COc1ccc(CNCCc2ccc3c(c2)OCO3)c(OC)c1OC,inactive
7,CCN1CCN(c2nc3c(c(=O)[nH]2)CCC3)CC1,inactive
8,COc1ccccc1N=C1SCCCN1C,inactive
9,COc1ccc(C(=O)C2CCCN(Cc3ccc(C)s3)C2)cc1OC (stereo not given),inactive
10,COC(=O)C1=C(c2cc3ccccc3s2)C[C@@H]2CC[C@H]1N2C(=O)NCc1cccc2ccccc12,inactive
11,CSc1ccc(C(=O)C2CCCN(Cc3ccn[nH]3)C2)cc1 (stereo not given),52 (active)
12,CC(=NC1CCN(Cc2ccccc2)CC1)c1c(O)n(C)c(=O)n(C)c1=O,inactive
13,O=C(c1cc2nc(-c3ccccc3)cc(-c3ccccc3)n2n1)N1CCC2(CC1)OCCO2,inactive
14,c1cncc(CNCCc2c[nH]c3ccccc23)c1,inactive
15,N#Cc1ccc(Cn2cc(C(=O)c3ccco3)c3ccccc32)cc1,inactive
16,Cc1ccc(Cn2nnnc2CN2CCC(n3nnc4ccccc43)CC2)cc1,inactive
17,CC(=O)N(C1=NCCCS1)c1ccccc1F,44 (active)
18,CCN(CC)C(=O)c1ccc(NC(=O)c2cc(-n3cnnc3)ccc2Cl)cc1,inactive
19,Cc1nc2ccccc2c(=O)n1-c1ccc(Cl)cc1Cl,inactive
20,O=c1c2ccccc2nc(-c2ccc(Cl)cc2Cl)n1-c1ccncc1,inactive
21,CC(=C1C(=O)c2ccccc2C1=O)N1CCN(CCN=Cc2c(O)n(C)c(=O)n(C)c2=O)CC1,inactive
22,COc1ccc(CNCCc2c[nH]c3ccccc23)cc1OC,88 (active)
23,CN(C)CCN(CC1CCCN(Cc2ccccc2F)C1)C(=O)Cc1ccc(F)c(F)c1 (stereo not given),inactive

row,Structure (SMILES),B-score
1,COc1ccccc1C1=NCc2nnc(CSC)n2-c2ccc(Cl)cc21,inactive
2,CCC1(C)CC(CCNCc2ccc(N(C)C)cc2)(c2ccc(F)cc2)CCO1 (stereo not given),114 (active)
3,Cc1ccc(CN2CCCC(C(=O)c3ccc4c(c3)OCO4)C2)cc1C (stereo not given),inactive
4,c1ccc2sc(N3CCNCC3)nc2c1,173 (active)
5,COC(=O)C1=C(c2ccccc2)C[C@@H]2CC[C@H]1N2C(=O)N1CCCCC1,inactive
6,COC(=O)C1=C(c2cc3ccccc3s2)C[C@@H]2CC[C@H]1N2C(=O)NC(C)C,inactive
7,Cc1nc2ccccn2c1P(=S)(N1CCCCC1)N1CCCCC1,87 (active)
8,CCCCC(=O)N/N=C/c1c(O)n(CC)c(=S)n(CC)c1=O,103 (active)
9,Cc1ccnc(-n2c(C)cc(/C=C3\C(=O)NC(=S)N(C)C3=O)c2C)c1,inactive
10,CC1C2Cn3c(nc4ccccc43)C1N(C)O2 (stereo not given),inactive
11,C=CCN1C(=O)C2(C(C(=O)OCC)=C(N)Oc3c2c(=O)oc2ccccc32)c2ccccc21 (stereo not given),inactive
12,C[N+]1(C)CCOC(O)(c2ccc(-c3ccc(C4(O)C[N+](C)(C)CCO4)cc3)cc2)C1 (stereo not given),inactive
13,c1ccc(CCNC2CCCCCC2)cc1,inactive
14,COC(=O)C1=C(c2cc3ccccc3s2)C[C@@H]2CC[C@H]1N2C(=O)NCCO,72 (active)
15,CCN(CC)CCOC(=O)c1cc2cc(COC)ccc2o1,inactive
16,COc1ccc(N=Cc2c(O)n(C)c(=O)[nH]c2=O)cc1,inactive
17,CCCCC(=O)N/N=C/c1c(O)n(CCC2=CCCCC2)c(=O)[nH]c1=O,inactive
18,CN(C)C(=O)Oc1ccc(NC(=O)N2CCOCC2)cc1,inactive
19,c1ccc(CCN2CCC3(CC2)OCCO3)cc1,inactive
20,O=C1NC(=O)C(C/C=C/c2ccccc2)C(=O)N1,inactive
21,C/C(=N/O)c1ccc2ccc3ccccc3c2c1,inactive
22,COc1cc(OC)cc(C2(C#N)CCN(C)CC2)c1,inactive
